Measurements taken from publication PMC8640676 (Journal of Pesticide Science, 2021).

How the values were obtained:
[1] = molecular target: T1, protoporphyrinogen oxidase (PPO) (Mus musculus, UniProt P51175); assay: PPO-inhibition assay, mouse liver mitochondrial fraction; type: biochemical
T1 sequence (P51175 1-477): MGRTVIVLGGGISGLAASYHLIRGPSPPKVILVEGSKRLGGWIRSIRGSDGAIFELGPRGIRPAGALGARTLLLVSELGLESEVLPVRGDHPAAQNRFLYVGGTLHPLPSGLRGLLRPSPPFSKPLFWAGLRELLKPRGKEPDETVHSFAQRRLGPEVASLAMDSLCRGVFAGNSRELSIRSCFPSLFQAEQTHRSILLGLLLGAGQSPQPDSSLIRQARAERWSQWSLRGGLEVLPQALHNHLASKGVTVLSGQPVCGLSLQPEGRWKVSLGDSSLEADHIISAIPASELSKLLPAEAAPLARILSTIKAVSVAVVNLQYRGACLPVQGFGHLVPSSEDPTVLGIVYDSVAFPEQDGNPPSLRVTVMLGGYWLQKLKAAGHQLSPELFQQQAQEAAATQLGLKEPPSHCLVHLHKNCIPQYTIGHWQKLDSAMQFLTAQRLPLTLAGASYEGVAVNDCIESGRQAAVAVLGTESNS
How it was run: (§1)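 Liver mitochondria came from pooled SD rats and humans, or were freshly kit-isolated from Crl:CD1 mice and TOYO beagles. They were used at 0.2 mg protein/mL in 100 mM Tris-HCl pH 7.5 with 0.1% Triton-X, 1 mM EDTA and 40 mM ascorbate, preincubated 10 min at 37°C, then given 0.5 µM protoporphyrinogen IX. PPIX fluorescence (ex 410/em 630 nm) was read for 60 min at 37°C. Heat-killed mitochondria gave the background, and IC50 came from 4-parameter fits over 3 runs.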

[2] = 90-day subchronic toxicity study with epyrifenacil in dogs; type: in vivo, dog; details: beagle, dog, in vivo, oral
How it was run: (§2)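 Beagles, 4 per sex per group, were dosed orally with gelatin capsules at 0, 100, 300 or 1000 mg/kg/day for 90 consecutive days. The study was run to test guidelines under GLP.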

[3] = tested on: Beagle dogs; assay: as above; type: in vivo, dog
How it was run: as §2

[4] = molecular target: T2, protoporphyrinogen oxidase (PPO) (Rattus norvegicus, UniProt D3ZVN7); assay: PPO-inhibition assay, rat liver mitochondrial fraction; type: biochemical
T2 sequence (D3ZVN7 1-488): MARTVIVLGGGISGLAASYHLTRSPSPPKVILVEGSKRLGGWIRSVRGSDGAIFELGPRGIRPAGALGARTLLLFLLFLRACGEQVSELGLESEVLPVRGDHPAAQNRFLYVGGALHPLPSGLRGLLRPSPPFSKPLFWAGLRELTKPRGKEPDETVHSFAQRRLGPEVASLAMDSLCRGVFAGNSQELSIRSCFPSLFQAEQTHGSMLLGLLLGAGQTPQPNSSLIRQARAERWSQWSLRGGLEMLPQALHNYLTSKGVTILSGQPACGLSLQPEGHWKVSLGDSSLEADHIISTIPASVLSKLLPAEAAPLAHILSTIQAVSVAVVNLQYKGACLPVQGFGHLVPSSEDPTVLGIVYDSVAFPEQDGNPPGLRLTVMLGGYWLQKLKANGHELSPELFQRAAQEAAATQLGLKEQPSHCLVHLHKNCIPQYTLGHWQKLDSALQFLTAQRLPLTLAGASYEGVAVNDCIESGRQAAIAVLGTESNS
How it was run: as §1

[5] = molecular target: T3, protoporphyrinogen oxidase (PPO) (Homo sapiens, UniProt P50336); assay: PPO-inhibition assay, human liver mitochondrial fraction; type: biochemical
T3 sequence (P50336 1-477): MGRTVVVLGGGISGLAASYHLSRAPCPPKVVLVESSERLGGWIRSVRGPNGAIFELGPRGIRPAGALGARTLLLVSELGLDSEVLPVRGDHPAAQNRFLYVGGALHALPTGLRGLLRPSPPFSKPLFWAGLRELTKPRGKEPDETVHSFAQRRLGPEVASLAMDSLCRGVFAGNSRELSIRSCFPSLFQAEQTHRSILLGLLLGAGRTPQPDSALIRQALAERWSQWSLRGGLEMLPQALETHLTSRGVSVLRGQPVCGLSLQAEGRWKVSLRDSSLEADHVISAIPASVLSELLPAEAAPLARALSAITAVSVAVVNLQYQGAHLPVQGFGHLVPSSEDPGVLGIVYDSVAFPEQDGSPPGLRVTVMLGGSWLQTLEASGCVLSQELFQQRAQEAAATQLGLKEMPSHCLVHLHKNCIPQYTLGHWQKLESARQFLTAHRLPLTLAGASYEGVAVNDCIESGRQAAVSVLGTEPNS
How it was run: as §1

[6] = tested on: Crl:CD(SD) rats; assay: 90-day subchronic toxicity study with epyrifenacil in rats; type: in vivo, rat
How it was run: (§3)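 Crl:CD(SD) rats, 10 per sex per group, had free access to diet containing 0 (basal diet), 50, 300 or 800 ppm for 90 consecutive days. TK satellite groups held 4 rats per sex. The study was run to test guidelines under GLP.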

[7] = as above; type: in vivo, rat; details: Crl:CD(SD), rat, in vivo, oral
How it was run: as §3

[8] = In vitro metabolism study in liver microsomes; type: in vitro ADME; details: human liver microsomes
[9] = Toxicokinetics in plasma, rat 90-day study; type: in vivo; details: for AUC(0-t) / Cmax: rat, plasma, po
[10] = Toxicokinetics in plasma, dog 90-day study; type: in vivo; details: for Cmax: beagle, dog, plasma, po
[11] = molecular target: T4, protoporphyrinogen oxidase (PPO) (Canis lupus familiaris, UniProt A0A8I3Q7Z3); assay: PPO-inhibition assay, dog liver mitochondrial fraction; type: biochemical
T4 sequence (A0A8I3Q7Z3 1-480): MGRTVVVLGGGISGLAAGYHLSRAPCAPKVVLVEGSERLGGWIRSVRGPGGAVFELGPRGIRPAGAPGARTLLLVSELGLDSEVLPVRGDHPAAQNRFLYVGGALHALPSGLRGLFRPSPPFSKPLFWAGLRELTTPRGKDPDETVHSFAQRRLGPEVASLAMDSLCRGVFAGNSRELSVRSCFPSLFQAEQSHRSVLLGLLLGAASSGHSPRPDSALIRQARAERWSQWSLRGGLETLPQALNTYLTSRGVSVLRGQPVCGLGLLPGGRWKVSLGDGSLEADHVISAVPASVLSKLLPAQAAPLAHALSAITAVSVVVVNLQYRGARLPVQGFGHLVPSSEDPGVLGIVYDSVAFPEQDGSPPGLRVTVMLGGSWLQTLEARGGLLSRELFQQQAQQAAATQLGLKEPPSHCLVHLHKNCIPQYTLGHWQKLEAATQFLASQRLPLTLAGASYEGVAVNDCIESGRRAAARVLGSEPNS
How it was run: as §1

[12] = Toxicokinetics in plasma, mouse 90-day study; type: in vivo; details: for AUC(0-t) / Cmax: mouse, plasma, po
[13] = In vitro metabolism study in liver microsomes; type: in vitro ADME; details: rat liver microsomes
[14] = Incubation of epyrifenacil without microsomal fractions; type: in vitro ADME; details: 30 min of incubation
[15] = In vitro metabolism study in liver microsomes; type: in vitro ADME; details: mouse liver microsomes
[16] = tested on: Crl:CD1(ICR) mice; assay: 90-day subchronic toxicity study with epyrifenacil in mice; type: in vivo; details: mouse, 90-day study
How it was run: (§4)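 Crl:CD1(ICR) mice, 10 per sex per group, had free access to diet containing 0 (basal diet), 5, 25 or 100 ppm for 90 consecutive days. TK satellite groups held 24 mice per sex. The study was run to test guidelines under GLP.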

[17] = as above; type: in vivo; details: Crl:CD1(ICR), mouse, in vivo, oral
How it was run: as §4

[18] = tested on: cryopreserved primary hepatocytes of SD rats; assay: Hepatocyte uptake assay; type: in vitro ADME, rat; details: rats vs humans
[19] = tested on: cryopreserved primary hepatocytes of humans; assay: Hepatocyte uptake assay; type: in vitro ADME; details: human hepatocytes (both genders), 5 µM, 37°C minus 4°C
[20] = female, Crl:CD(SD), 19 mg/kg bw/day
[21] = male, Crl:CD(SD), 3 mg/kg bw/day
[22] = female, Crl:CD1(ICR), 4.1 mg/kg bw/day

## CCOC(=O)COc1ncccc1Oc1cc(-n2c(=O)cc(C(F)(F)F)n(C)c2=O)c(F)cc1Cl [epyrifenacil, ethyl[(3-{2-chloro-4-fluoro-5-[3-methyl-2,6-dioxo-4-(trifluoromethyl)-3,6-dihydropyrimidin-1(2H)-yl]phenoxy}pyridin-2-yl)oxy]acetate]
[1]
  IC50: 2.2 ± 0.03 nM
[2]; female
  NOAEL at 90 days: 300 mg/kg/day
[2]; male
  NOAEL at 90 days: 100 mg/kg/day
[3]; dog, 90-day study
  Major adverse findings: Increased glycogen associated with increased ALP, anemia
[3]; female dogs vs female mice
  NOAEL, fold change vs. corresponding mouse value: 73 fold
[3]; male dogs vs male mice
  NOAEL, fold change vs. corresponding mouse value: 143 fold
[4]
  IC50: 2.6 ± 0.05 nM
[5]
  IC50: 10.2 ± 0.66 nM
[6]; female rats vs female mice
  NOAEL, fold change vs. corresponding mouse value: 4.6 fold
[6]; male rats vs male mice
  NOAEL, fold change vs. corresponding mouse value: 4.3 fold
[6]; rat, 90-day study
  Major adverse findings: Hepatocyte injury caused by porphyrin accumulation, hepatocellular hypertrophy, anemia
[7]; female
  NOAEL at 90 days: 19 mg/kg/day
[7]; male
  NOAEL at 90 days: 3 mg/kg/day
[8]; 10 µM, NADPH, 37°C
  Time within which epyrifenacil almost disappeared: ≤ 5 min
[9]; rats, 90-day dietary administration (data not shown)
  Parent epyrifenacil detected in plasma: no measurable amount
[10]; dog plasma, 90-day oral capsule administration
  Parent epyrifenacil detected in plasma: not more than 0.04 µg/mL
[11]
  IC50: 7.6 ± 0.18 nM
[12]; mice, 90-day dietary administration (data not shown)
  Parent epyrifenacil detected in plasma: no measurable amount
[13]; 10 µM, NADPH, 37°C
  Time within which epyrifenacil almost disappeared: ≤ 5 min
[14]
  Non-enzymatic degradation: did not present any degradants
[15]; 10 µM, NADPH, 37°C
  Time within which epyrifenacil almost disappeared: ≤ 5 min
[16]
  Major adverse findings: Hepatocyte injury caused by porphyrin accumulation, hepatocellular hypertrophy, anemia
[17]; female
  NOAEL at 90 days: 4.1 mg/kg/day
[17]; male
  NOAEL at 90 days: 0.7 mg/kg/day

## Cn1c(C(F)(F)F)cc(=O)n(-c2cc(Oc3cccnc3OCC(=O)O)c(Cl)cc2F)c1=O [S-3100-CA, (3-{2-chloro-4-fluoro-5-[1,2,3,6-tetrahydro-3-methyl-2,6-dioxo-4-(trifluoromethyl)pyrimidin-1-yl]phenoxy}pyridin-2-yloxy)acetic acid]
[18]
  Hepatocyte uptake, times greater in rats than in humans: 2 times
[1]
  IC50: 0.9 ± 0.3 nM
[4]
  IC50: 1.5 ± 0.36 nM
[5]
  IC50: 12.5 ± 2.08 nM
[8]; [14C]epyrifenacil 10 µM
  S-3100-CA detected as major metabolite, share of the applied radioactivity: no less than 80%
[9]; female rats vs female mice
  AUC0–24 of S-3100-CA at NOAEL, fold change vs. corresponding mouse value: 2.2 fold
  Cmax of S-3100-CA at NOAEL, fold change vs. corresponding mouse value: 2.0 fold
[9]; [20]
  AUC(0-t): 5020 ng·h/mL
  Cmax: 266 ng/mL
[9]; female, Crl:CD(SD), 50 ppm
  AUC(0-t): 879 ng·h/mL
[9]; female, 50 ppm in diet
  Cmax: 46.5 ng/mL
[9]; female, 300 ppm in diet
  AUC(0-t): 5020 ng·h/mL
  Cmax: 266 ng/mL
[9]; female, 800 ppm in diet
  AUC(0-t): 13200 ng·h/mL
  Cmax: 756 ng/mL
[9]; male rats vs male mice
  Cmax of S-3100-CA at NOAEL, fold change vs. corresponding mouse value: 1.6 fold
[9]; [21]
  AUC(0-t): 467 ng·h/mL
  Cmax: 20.7 ng/mL
[9]; male, Crl:CD(SD), 50 ppm
  AUC(0-t): 467 ng·h/mL
  Cmax: 20.7 ng/mL
[9]; male, 300 ppm in diet
  AUC(0-t): 4010 ng·h/mL
  Cmax: 248 ng/mL
[10]; female dogs vs female mice
  AUC0–24 of S-3100-CA at NOAEL, fold change vs. corresponding mouse value: 23 fold
  Cmax of S-3100-CA at NOAEL, fold change vs. corresponding mouse value: 42 fold
[10]; female, 300 mg/kg bw/day
  Cmax: 5650 ng/mL
[10]; female, 300 mg/kg/day
  Cmax: 5650 ng/mL
[10]; male dogs vs male mice
  Cmax of S-3100-CA at NOAEL, fold change vs. corresponding mouse value: 74 fold
[10]; male, 100 mg/kg bw/day
  Cmax: 947 ng/mL
[10]; male, 100 mg/kg/day
  Cmax: 947 ng/mL
[11]
  IC50: 11.1 ± 3.12 nM
[12]; [22]
  AUC(0-t): 2240 ng·h/mL
  Cmax: 135 ng/mL
[12]; female, 5 ppm in diet
  AUC(0-t): 403 ng·h/mL
  Cmax: 22.7 ng/mL
[12]; female, 25 ppm in diet
  AUC(0-t): 2240 ng·h/mL
  Cmax: 135 ng/mL
[12]; female, 100 ppm in diet
  AUC(0-t): 14800 ng·h/mL
  Cmax: 860 ng/mL
[12]; male, Crl:CD1(ICR), 0.7 mg/kg bw/day
  Cmax: 12.8 ng/mL
[12]; male, 5 ppm in diet
  Cmax: 12.8 ng/mL
[12]; male, 25 ppm in diet
  AUC(0-t): 4580 ng·h/mL
  Cmax: 64.9 ng/mL
[12]; male, 100 ppm in diet
  AUC(0-t): 10100 ng·h/mL
  Cmax: 550 ng/mL
[19]
  Active uptake rate into hepatocytes: 3.83 µL/10^6 cells/min
[13]; [14C]epyrifenacil 10 µM
  S-3100-CA detected as major metabolite, share of the applied radioactivity: no less than 80%
[15]; [14C]epyrifenacil 10 µM
  S-3100-CA detected as major metabolite, share of the applied radioactivity: no less than 80%
